ChEMBL document CHEMBL1212799 (2010)
Converted amounts (≈) assume the structure as drawn.

What was measured:
Klebsiella pneumoniae [1] = assay: Antibacterial activity against Klebsiella pneumoniae isolate 377 in vitro pharmacodynamic model; format: functional
Summary of the method: (§1)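 Simulated peak 38.4 µg/ml, trough 3.04 µg/ml. CAMHB at 37°C, 10^6 CFU/ml from overnight culture, drug started at 0.5 h. Two treated models plus one growth control. Change in log10 CFU/ml over 24 h on blood agar. Detection limit 10^1 CFU/ml.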

Klebsiella pneumoniae [2] = assay: Antibacterial activity against Klebsiella pneumoniae isolate 334 in vitro pharmacodynamic model; format: functional; summary of the method: as §1
Klebsiella pneumoniae [3] = assay: Antibacterial activity against Klebsiella pneumoniae isolate 361 in vitro pharmacodynamic model; format: functional
Summary of the method: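 Inoculum 10^6 CFU/ml; dosing began 0.5 h after inoculation. Two treated models plus one untreated control per isolate; blood-agar counts; change in log10 CFU/ml over 24 h (detection limit 10^1); drug levels checked by HPLC.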

Pseudomonas aeruginosa [4] = assay: Antibacterial activity against Pseudomonas aeruginosa isolate 1038 in vitro pharmacodynamic model; format: functional; summary of the method: as §1
Klebsiella pneumoniae [5] = assay: fT>MIC in Klebsiella pneumoniae isolate 377 at 2 gram for every 8 hrs administered as 3 hrs infusion over 24 hrs in in vitro pharmcodynamic model; format: functional
Klebsiella pneumoniae [6] = assay: fT>MIC in Klebsiella pneumoniae isolate 328A at 2 gram for every 8 hrs administered as 3 hrs infusion over 24 hrs in in vitro pharmcodynamic model; format: functional
Summary of the method: (§2)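 Samples assayed by HPLC (linear 0.25–40 µg/ml). Time free drug stayed above the modal triplicate broth-microdilution MIC (CLSI) calculated for each 8-h interval.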

Klebsiella pneumoniae [7] = assay: fT>MIC in Klebsiella pneumoniae isolate 351 at 2 gram for every 8 hrs administered as 3 hrs infusion over 24 hrs in in vitro pharmcodynamic model; format: functional; summary of the method: as §2
Klebsiella pneumoniae [8] = assay: fT>MIC in Klebsiella pneumoniae isolate 354 at 2 gram for every 8 hrs administered as 3 hrs infusion over 24 hrs in in vitro pharmcodynamic model; format: functional; summary of the method: as §2
Klebsiella pneumoniae [9] = assay: fT>MIC in Klebsiella pneumoniae isolate 375 at 2 gram for every 8 hrs administered as 3 hrs infusion over 24 hrs in in vitro pharmcodynamic model; format: functional
Pseudomonas aeruginosa [10] = assay: fT>MIC in Pseudomonas aeruginosa isolate 1030 at 2 gram for every 8 hrs administered as 3 hrs infusion over 24 hrs in in vitro pharmcodynamic model; format: functional
Pseudomonas aeruginosa [11] = assay: fT>MIC in Pseudomonas aeruginosa isolate 762 at 2 gram for every 8 hrs administered as 3 hrs infusion over 24 hrs in in vitro pharmcodynamic model; format: functional
Pseudomonas aeruginosa [12] = assay: fT>MIC in Pseudomonas aeruginosa isolate 988 at 2 gram for every 8 hrs administered as 3 hrs infusion over 24 hrs in in vitro pharmcodynamic model; format: functional
Klebsiella pneumoniae [13] = assay: fT>MIC in Klebsiella pneumoniae isolate 377 at 2 gram for every 8 hrs administered as 3 hrs infusion measured over 0-8 hrs in in vitro pharmcodynamic model; format: functional
Klebsiella pneumoniae [14] = assay: fT>MIC in Klebsiella pneumoniae isolate 328A at 2 gram for every 8 hrs administered as 3 hrs infusion measured over 0-8 hrs in in vitro pharmcodynamic model; format: functional; summary of the method: as §2
Klebsiella pneumoniae [15] = assay: fT>MIC in Klebsiella pneumoniae isolate 351 at 2 gram for every 8 hrs administered as 3 hrs infusion measured over 0-8 hrs in in vitro pharmcodynamic model; format: functional; summary of the method: as §2
Klebsiella pneumoniae [16] = assay: fT>MIC in Klebsiella pneumoniae isolate 354 at 2 gram for every 8 hrs administered as 3 hrs infusion measured over 0-8 hrs in in vitro pharmcodynamic model; format: functional; summary of the method: as §2
Klebsiella pneumoniae [17] = assay: fT>MIC in Klebsiella pneumoniae isolate 353 at 2 gram for every 8 hrs administered as 3 hrs infusion measured over 0-8 hrs in in vitro pharmcodynamic model; format: functional, isoalte 353; summary of the method: as §2
Klebsiella pneumoniae [18] = assay: fT>MIC in Klebsiella pneumoniae isolate 368 at 2 gram for every 8 hrs administered as 3 hrs infusion measured over 0-8 hrs in in vitro pharmcodynamic model; format: functional; summary of the method: as §2
Klebsiella pneumoniae [19] = assay: fT>MIC in Klebsiella pneumoniae isolate 375 at 2 gram for every 8 hrs administered as 3 hrs infusion measured over 0-8 hrs in in vitro pharmcodynamic model; format: functional
Pseudomonas aeruginosa [20] = assay: fT>MIC in Pseudomonas aeruginosa isolate 1038 at 2 gram for every 8 hrs administered as 3 hrs infusion measured over 0-8 hrs in in vitro pharmcodynamic model; format: functional
Pseudomonas aeruginosa [21] = assay: fT>MIC in Pseudomonas aeruginosa isolate 1177 at 2 gram for every 8 hrs administered as 3 hrs infusion measured over 0-8 hrs in in vitro pharmcodynamic model; format: functional
Pseudomonas aeruginosa [22] = assay: fT>MIC in Pseudomonas aeruginosa isolate 988 at 2 gram for every 8 hrs administered as 3 hrs infusion measured over 0-8 hrs in in vitro pharmcodynamic model; format: functional
Klebsiella pneumoniae [23] = assay: fT>MIC in Klebsiella pneumoniae isolate 328A at 2 gram for every 8 hrs administered as 3 hrs infusion measured over 8-16 hrs in in vitro pharmcodynamic model; format: functional; summary of the method: as §2
Klebsiella pneumoniae [24] = assay: fT>MIC in Klebsiella pneumoniae isolate 368 at 2 gram for every 8 hrs administered as 3 hrs infusion measured over 8-16 hrs in in vitro pharmcodynamic model; format: functional
Pseudomonas aeruginosa [25] = assay: fT>MIC in Pseudomonas aeruginosa isolate 762 at 2 gram for every 8 hrs administered as 3 hrs infusion measured over 8-16 hrs in in vitro pharmcodynamic model; format: functional
Klebsiella pneumoniae [26] = assay: fT>MIC in Klebsiella pneumoniae isolate 377 at 2 gram for every 8 hrs administered as 3 hrs infusion measured over 16-24 hrs in in vitro pharmcodynamic model; format: functional
Klebsiella pneumoniae [27] = assay: fT>MIC in Klebsiella pneumoniae isolate 351 at 2 gram for every 8 hrs administered as 3 hrs infusion measured over 16-24 hrs in in vitro pharmcodynamic model; format: functional; summary of the method: as §2
Klebsiella pneumoniae [28] = assay: fT>MIC in Klebsiella pneumoniae isolate 353 at 2 gram for every 8 hrs administered as 3 hrs infusion measured over 16-24 hrs in in vitro pharmcodynamic model; format: functional, isoalte 353; summary of the method: as §2
Klebsiella pneumoniae [29] = assay: fT>MIC in Klebsiella pneumoniae isolate 375 at 2 gram for every 8 hrs administered as 3 hrs infusion measured over 16-24 hrs in in vitro pharmcodynamic model; format: functional
Klebsiella pneumoniae [30] = assay: fT>MIC in Klebsiella pneumoniae isolate 361 at 2 gram for every 8 hrs administered as 3 hrs infusion measured over 16-24 hrs in in vitro pharmcodynamic model; format: functional; summary of the method: as §2
Pseudomonas aeruginosa [31] = assay: fT>MIC in Pseudomonas aeruginosa isolate 1038 at 2 gram for every 8 hrs administered as 3 hrs infusion measured over 16-24 hrs in in vitro pharmcodynamic model; format: functional
Pseudomonas aeruginosa [32] = assay: fT>MIC in Pseudomonas aeruginosa isolate 896 at 2 gram for every 8 hrs administered as 3 hrs infusion measured over 16-24 hrs in in vitro pharmcodynamic model; format: functional
Klebsiella pneumoniae [33] = assay: Antibacterial activity against Klebsiella pneumoniae isolate 353 assessed as reduction of bacterial count at 16 ug/ml within 6 hrs in vitro pharmacodynamic model; format: functional, isoalte 353
Klebsiella pneumoniae [34] = assay: Antibacterial activity against Klebsiella pneumoniae isolate 354 assessed as reduction of bacterial count at 8 ug/ml within 6 hrs in vitro pharmacodynamic model; format: functional
Klebsiella pneumoniae [35] = assay: Antibacterial activity against Klebsiella pneumoniae isolate 351 assessed as reduction of bacterial count at 8 ug/ml within 6 hrs in vitro pharmacodynamic model; format: functional
Pseudomonas aeruginosa [36] = assay: Antibacterial activity against Pseudomonas aeruginosa isolate 1030 assessed as reduction of bacterial count at 8 ug/ml within 6 hrs in vitro pharmacodynamic model; format: functional
Pseudomonas aeruginosa [37] = assay: Antibacterial activity against Pseudomonas aeruginosa isolate 1038 assessed as reduction of bacterial count at 8 ug/ml within 6 hrs in vitro pharmacodynamic model; format: functional
Klebsiella pneumoniae [38] = assay: fT>MIC in Klebsiella pneumoniae isolate 360 at 2 gram for every 8 hrs administered as 3 hrs infusion measured over 0-8 hrs in in vitro pharmcodynamic model; format: functional; summary of the method: as §2
Klebsiella pneumoniae [39] = assay: Antibacterial activity against Klebsiella pneumoniae isolate 368 assessed as reduction of bacterial count at 32 ug/ml within 6 hrs in vitro pharmacodynamic model; format: functional

## C[C@@H](O)[C@H]1C(=O)N2C(C(=O)O)=C(S[C@@H]3CN[C@H](C(=O)N(C)C)C3)[C@H](C)[C@H]12 [MEROPENEM]
Klebsiella pneumoniae [1]
  MIC: 2 µg/mL (≈ 5.22 µM)
Klebsiella pneumoniae [2]
  MIC: 32 µg/mL (≈ 83.4 µM)
Klebsiella pneumoniae [3]
  MIC: 64 µg/mL (≈ 167 µM)
Pseudomonas aeruginosa [4]
  MIC: 8 µg/mL (≈ 20.9 µM)
Klebsiella pneumoniae [5]
  fT>MIC: 100%
Klebsiella pneumoniae [6]
  fT>MIC: 69%
Klebsiella pneumoniae [7]
  fT>MIC: 69%
Klebsiella pneumoniae [8]
  fT>MIC: 69%
Klebsiella pneumoniae [9]
  fT>MIC: 16%
Pseudomonas aeruginosa [10]
  fT>MIC: 69%
Pseudomonas aeruginosa [11]
  fT>MIC: 47%
Pseudomonas aeruginosa [12]
  fT>MIC: 47%
Klebsiella pneumoniae [13]
  fT>MIC: 100%
Klebsiella pneumoniae [14]
  fT>MIC: 69%
Klebsiella pneumoniae [15]
  fT>MIC: 69%
Klebsiella pneumoniae [16]
  fT>MIC: 68%
Klebsiella pneumoniae [17]
  fT>MIC: 38%
Klebsiella pneumoniae [18]
  fT>MIC: 0%
Klebsiella pneumoniae [19]
  fT>MIC: 0%
Pseudomonas aeruginosa [20]
  fT>MIC: 94%
Pseudomonas aeruginosa [21]
  fT>MIC: 75%
Pseudomonas aeruginosa [22]
  fT>MIC: 47%
Klebsiella pneumoniae [23]
  fT>MIC: 72%
Klebsiella pneumoniae [24]
  fT>MIC: 0%
Pseudomonas aeruginosa [25]
  fT>MIC: 63%
Klebsiella pneumoniae [26]
  fT>MIC: 100%
Klebsiella pneumoniae [27]
  fT>MIC: 50%
Klebsiella pneumoniae [28]
  fT>MIC: 0%
Klebsiella pneumoniae [29]
  fT>MIC: 0%
Klebsiella pneumoniae [30]
  fT>MIC: 0%
Pseudomonas aeruginosa [31]
  fT>MIC: 82%
Pseudomonas aeruginosa [32]
  fT>MIC: 56%
Klebsiella pneumoniae [33]
  log10cfu: >3
Klebsiella pneumoniae [34]
  log10cfu: >3
Klebsiella pneumoniae [35]
  log10cfu: >3
Pseudomonas aeruginosa [36]
  log10cfu: >=3
Pseudomonas aeruginosa [37]
  log10cfu: >=3
Klebsiella pneumoniae [38]
  fT>MIC: 0%
Klebsiella pneumoniae [39]
  log10cfu: >3
